Measurements taken from ChEMBL document CHEMBL1649137, “Genetic analysis of factors affecting susceptibility of Bacillus subtilis to daptomycin” (2009).
≈ marks a conversion by molar mass, not a printed value.

Columns and labels:
Assay type in all cases: functional
Bacillus subtilis [1] = assay: Antibacterial activity against wild-type Bacillus subtilis
Summary of the method: (§1)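 Daptomycin MIC by liquid growth inhibition. Overnight cultures diluted 1:100, grown to mid-log, rediluted to 5 × 10^5 CFU/ml in Mueller-Hinton broth with 50 mg/liter Ca2+. At least 10 concentrations near the predicted MIC, plus a no-drug control, added at start; 200 μl. OD600 read every 20 min for 24 h at 37°C with shaking. Inhibition: 24 h OD600 <0.05. MIC is the mode of at least triplicates.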

Bacillus subtilis [2] = assay: Antibacterial activity against mprF and pspA gene-deficient Bacillus subtilis CU1065 mutant by liquid growth inhibition assay; summary of the method: as §1
Bacillus subtilis [3] = assay: Antibacterial activity against ugtP gene-deficient Bacillus subtilis CU1065 mutant by liquid growth inhibition assay; summary of the method: as §1
Bacillus subtilis [4] = assay: Antibacterial activity against sigMWX gene-deficient Bacillus subtilis CU1065 triple mutant by liquid growth inhibition assay; summary of the method: as §1
Bacillus subtilis [5] = assay: Antibacterial activity against mprF and ugtP gene-deficient Bacillus subtilis CU1065 mutant by liquid growth inhibition assay; summary of the method: as §1
Bacillus subtilis [6] = assay: Decrease in yisY gene expression in Bacillus subtilis W168 by microarray analysis
Summary of the method: (§2)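 W168 grown in Ca2+-supplemented Mueller-Hinton broth at 37°C to OD600 0.4, split, and one half exposed to 1 μg/ml daptomycin for 20 min. Total RNA from three biological replicates; cDNA labeled with Alexa Fluor 555/647 and co-hybridized at 42°C for 16–18 h. Genes with summed intensity <20 or SD > mean were dropped. Fold change is treated/untreated signal, from ≥6 spot measurements.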

Bacillus subtilis [7] = assay: Antibacterial activity against liaIH and pspA gene-deficient Bacillus subtilis CU1065 mutant by liquid growth inhibition assay; summary of the method: as §1
Bacillus subtilis [8] = assay: Induction of liaH gene expression in Bacillus subtilis W168 by microarray analysis; summary of the method: as §2
Bacillus subtilis [9] = assay: Induction of liaR gene expression in Bacillus subtilis W168 by microarray analysis; summary of the method: as §2
Bacillus subtilis [10] = assay: Antibacterial activity against sigMWX and pspA gene-deficient Bacillus subtilis CU1065 mutant by liquid growth inhibition assay; summary of the method: as §1
Bacillus subtilis [11] = assay: Antibacterial activity against liaIH and mprF gene-deficient Bacillus subtilis W168 mutant by liquid growth inhibition assay; summary of the method: as §1
Bacillus subtilis [12] = assay: Antibacterial activity against sigWM gene-deficient Bacillus subtilis CU1065 double mutant by liquid growth inhibition assay; summary of the method: as §1
Bacillus subtilis [13] = assay: Induction of yxjI gene expression in Bacillus subtilis W168 by microarray analysis
Summary of the method: (§3)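 W168 cultures in Mueller-Hinton broth with 50 mg/liter Ca2+, 37°C with shaking, grown to mid-log phase (OD600 0.4) from a 1:1,000 overnight dilution. Split: one half given 1 μg/ml daptomycin for 20 min, the other left untreated. Total RNA from three biological replicates; cDNA labeled with Alexa Fluor 555 or 647 and hybridized 16 to 18 h at 42°C. Induction = treated/untreated signal intensity, duplicate spots on three arrays.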

Bacillus subtilis [14] = assay: Induction of yoeB gene expression in Bacillus subtilis W168 by microarray analysis; summary of the method: as §2
Bacillus subtilis [15] = assay: Induction of murB gene expression in Bacillus subtilis W168 by microarray analysis; summary of the method: as §2
Bacillus subtilis [16] = assay: Decrease in rpsT gene expression in Bacillus subtilis W168 by microarray analysis; summary of the method: as §2
Bacillus subtilis [17] = assay: Antibacterial activity against mprF gene-deficient Bacillus subtilis CU1065 mutant by liquid growth inhibition assay; summary of the method: as §1
Bacillus subtilis [18] = assay: Antibacterial activity against liaIH gene-deficient Bacillus subtilis W168 mutant by liquid growth inhibition assay; summary of the method: as §1
Bacillus subtilis [19] = assay: Induction of liaI gene expression in Bacillus subtilis W168 by microarray analysis; summary of the method: as §2
Bacillus subtilis [20] = assay: Induction of murG gene expression in Bacillus subtilis W168 by microarray analysis; summary of the method: as §2
Bacillus subtilis [21] = assay: Induction of ydaH gene expression in Bacillus subtilis W168 by microarray analysis; summary of the method: as §2
Bacillus subtilis [22] = assay: Antibacterial activity against psd gene-deficient Bacillus subtilis CU1065 mutant by liquid growth inhibition assay; summary of the method: as §1
Bacillus subtilis [23] = assay: Induction of yuaF gene expression in Bacillus subtilis W168 by microarray analysis; summary of the method: as §2
Bacillus subtilis [24] = assay: Induction of yuaG gene expression in Bacillus subtilis W168 by microarray analysis; summary of the method: as §2
Bacillus subtilis [25] = assay: Antibacterial activity against Bacillus subtilis CU1065 harboring IPTG-induced pgsA by liquid growth inhibition assay; summary of the method: as §1
Bacillus subtilis [26] = assay: Induction of rodA gene expression in Bacillus subtilis W168 by microarray analysis; summary of the method: as §2
Bacillus subtilis [27] = assay: Antibacterial activity against sigW gene-deficient Bacillus subtilis CU1065 mutant by liquid growth inhibition assay; summary of the method: as §1
Bacillus subtilis [28] = assay: Antibacterial activity against liaH and pspA gene-deficient Bacillus subtilis CU1065 mutant by liquid growth inhibition assay; summary of the method: as §1
Bacillus subtilis [29] = assay: Decrease in fabHA gene expression in Bacillus subtilis W168 by microarray analysis; summary of the method: as §2
Bacillus subtilis [30] = assay: Decrease in degR gene expression in Bacillus subtilis W168 by microarray analysis; summary of the method: as §2
Bacillus subtilis [31] = assay: Decrease in fabHB gene expression in Bacillus subtilis W168 by microarray analysis; summary of the method: as §2
Bacillus subtilis [32] = assay: Decrease in ywfB gene expression in Bacillus subtilis W168 by microarray analysis; summary of the method: as §2
Bacillus subtilis [33] = assay: Antibacterial activity against liaGFSR gene-deficient Bacillus subtilis W168 mutant by liquid growth inhibition assay; summary of the method: as §1
Bacillus subtilis [34] = assay: Antibacterial activity against sigXM and liaIH gene-deficient Bacillus subtilis CU1065 mutant by liquid growth inhibition assay; summary of the method: as §1
Bacillus subtilis [35] = assay: Antibacterial activity against liaH, pspA and sigW gene-deficient Bacillus subtilis CU1065 mutant by liquid growth inhibition assay; summary of the method: as §1
Bacillus subtilis [36] = assay: Induction of liaF gene expression in Bacillus subtilis W168 by microarray analysis; summary of the method: as §2
Bacillus subtilis [37] = assay: Induction of yqjL gene expression in Bacillus subtilis W168 by microarray analysis; summary of the method: as §2
Bacillus subtilis [38] = assay: Induction of sigM gene expression in Bacillus subtilis W168 by microarray analysis; summary of the method: as §2
Bacillus subtilis [39] = assay: Induction of yhcY gene expression in Bacillus subtilis W168 by microarray analysis; summary of the method: as §2
Bacillus subtilis [40] = assay: Decrease in yvzC gene expression in Bacillus subtilis W168 by microarray analysis; summary of the method: as §2
Bacillus subtilis [41] = assay: Antibacterial activity against liar gene-deficient Bacillus subtilis W168 mutant by liquid growth inhibition assay; summary of the method: as §1
Bacillus subtilis [42] = assay: Decrease in yxeQ gene expression in Bacillus subtilis W168 by microarray analysis; summary of the method: as §2
Bacillus subtilis [43] = assay: Antibacterial activity against sigMWX and liaIH gene-deficient Bacillus subtilis CU1065 mutant by liquid growth inhibition assay; summary of the method: as §1
Bacillus subtilis [44] = assay: Decrease in yitI gene expression in Bacillus subtilis W168 by microarray analysis; summary of the method: as §2
Bacillus subtilis [45] = assay: Decrease in lmrB gene expression in Bacillus subtilis W168 by microarray analysis; summary of the method: as §2
Bacillus subtilis [46] = assay: Induction of yvrL gene expression in Bacillus subtilis W168 by microarray analysis; summary of the method: as §3
Bacillus subtilis [47] = assay: Antibacterial activity against pspA gene-deficient Bacillus subtilis CU1065 mutant by liquid growth inhibition assay; summary of the method: as §1
Bacillus subtilis [48] = assay: Antibacterial activity against liaH and yhcYZ gene-deficient Bacillus subtilis W168 mutant by liquid growth inhibition assay; summary of the method: as §1
Bacillus subtilis [49] = assay: Decrease in rpmB gene expression in Bacillus subtilis W168 by microarray analysis; summary of the method: as §2
Bacillus subtilis [50] = assay: Antibacterial activity against pssA gene-deficient Bacillus subtilis CU1065 mutant by liquid growth inhibition assay; summary of the method: as §1
Bacillus subtilis [51] = assay: Induction of yhcZ gene expression in Bacillus subtilis W168 by microarray analysis; summary of the method: as §2

SMILES: CCCCCCCCCC(=O)N[C@@H](Cc1c[nH]c2ccccc12)C(=O)N[C@H](CC(N)=O)C(=O)N[C@@H](CC(=O)O)C(=O)N[C@@H]1C(=O)NCC(=O)N[C@@H](CCCN)C(=O)N[C@@H](CC(=O)O)C(=O)N[C@H](C)C(=O)N[C@@H](CC(=O)O)C(=O)NCC(=O)N[C@H](CO)C(=O)N[C@@H]([C@H](C)CC(=O)O)C(=O)N[C@@H](CC(=O)c2ccccc2N)C(=O)O[C@@H]1C
- MIC (Bacillus subtilis [1]): 1 µg/mL (≈ 0.617 µM)
- MIC (Bacillus subtilis [2]): 0.5 µg/mL (≈ 0.309 µM)
- MIC (Bacillus subtilis [3]): 0.9 µg/mL (≈ 0.555 µM)
- MIC (Bacillus subtilis [4]): 0.6 µg/mL (≈ 0.37 µM)
- MIC (Bacillus subtilis [5]): 0.6 µg/mL (≈ 0.37 µM)
- fold change (FC) (Bacillus subtilis [6]): 0.5
- MIC (Bacillus subtilis [7]): 0.2 µg/mL (≈ 0.123 µM)
- fold change (FC) (Bacillus subtilis [8]): 1336
- fold change (FC) (Bacillus subtilis [9]): 75
- MIC (Bacillus subtilis [10]): 0.5 µg/mL (≈ 0.309 µM)
- MIC (Bacillus subtilis [11]): 0.2 µg/mL (≈ 0.123 µM)
- MIC (Bacillus subtilis [12]): 0.7 µg/mL (≈ 0.432 µM)
- fold change (FC) (Bacillus subtilis [13]): 2.1
- fold change (FC) (Bacillus subtilis [14]): 2.1
- fold change (FC) (Bacillus subtilis [15]): 2
- fold change (FC) (Bacillus subtilis [16]): 0.5
- MIC (Bacillus subtilis [17]): 0.5 µg/mL (≈ 0.309 µM)
- MIC (Bacillus subtilis [18]): 0.4 µg/mL (≈ 0.247 µM)
- fold change (FC) (Bacillus subtilis [19]): 1294
- fold change (FC) (Bacillus subtilis [20]): 2.4
- fold change (FC) (Bacillus subtilis [21]): 6.2
- MIC (Bacillus subtilis [22]): 1 µg/mL (≈ 0.617 µM)
- fold change (FC) (Bacillus subtilis [23]): 4.8
- fold change (FC) (Bacillus subtilis [24]): 2
- MIC (Bacillus subtilis [25]): 1 µg/mL (≈ 0.617 µM)
- fold change (FC) (Bacillus subtilis [26]): 2.7
- MIC (Bacillus subtilis [27]): 0.8 µg/mL (≈ 0.494 µM)
- MIC (Bacillus subtilis [28]): 0.2 µg/mL (≈ 0.123 µM)
- fold change (FC) (Bacillus subtilis [29]): 2.3
- fold change (FC) (Bacillus subtilis [30]): 0.5
- fold change (FC) (Bacillus subtilis [31]): 2.8
- fold change (FC) (Bacillus subtilis [32]): 7.9
- MIC (Bacillus subtilis [33]): 0.5 µg/mL (≈ 0.309 µM)
- MIC (Bacillus subtilis [34]): 0.2 µg/mL (≈ 0.123 µM)
- MIC (Bacillus subtilis [35]): 0.2 µg/mL (≈ 0.123 µM)
- fold change (FC) (Bacillus subtilis [36]): 149
- fold change (FC) (Bacillus subtilis [37]): 7.8
- fold change (FC) (Bacillus subtilis [38]): 2.1
- fold change (FC) (Bacillus subtilis [39]): 3.3
- fold change (FC) (Bacillus subtilis [40]): 26
- MIC (Bacillus subtilis [41]): 0.5 µg/mL (≈ 0.309 µM)
- fold change (FC) (Bacillus subtilis [42]): 0.5
- MIC (Bacillus subtilis [43]): 0.2 µg/mL (≈ 0.123 µM)
- fold change (FC) (Bacillus subtilis [44]): 2.9
- fold change (FC) (Bacillus subtilis [45]): 0.5
- fold change (FC) (Bacillus subtilis [46]): 535
- MIC (Bacillus subtilis [47]): 1 µg/mL (≈ 0.617 µM)
- MIC (Bacillus subtilis [48]): 0.2 µg/mL (≈ 0.123 µM)
- fold change (FC) (Bacillus subtilis [49]): 0.5
- MIC (Bacillus subtilis [50]): 1 µg/mL (≈ 0.617 µM)
- fold change (FC) (Bacillus subtilis [51]): 2.2
